Bioassay records as filed in PubChem BioAssay.
STK33 kinase inh: inhibitors of human STK33 kinase | Q9BYT3 | purified STK33, MBP phosphorylation, ADP-Glo luminescence | inhibition, % at 10 µM | hit rate 0.073% among 320,000;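 active = inhibition at or above 25%, using the most active replicate where run in duplicate; inactive = inhibition below 25%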
Target sequence (Q9BYT3 whole entry, looked up): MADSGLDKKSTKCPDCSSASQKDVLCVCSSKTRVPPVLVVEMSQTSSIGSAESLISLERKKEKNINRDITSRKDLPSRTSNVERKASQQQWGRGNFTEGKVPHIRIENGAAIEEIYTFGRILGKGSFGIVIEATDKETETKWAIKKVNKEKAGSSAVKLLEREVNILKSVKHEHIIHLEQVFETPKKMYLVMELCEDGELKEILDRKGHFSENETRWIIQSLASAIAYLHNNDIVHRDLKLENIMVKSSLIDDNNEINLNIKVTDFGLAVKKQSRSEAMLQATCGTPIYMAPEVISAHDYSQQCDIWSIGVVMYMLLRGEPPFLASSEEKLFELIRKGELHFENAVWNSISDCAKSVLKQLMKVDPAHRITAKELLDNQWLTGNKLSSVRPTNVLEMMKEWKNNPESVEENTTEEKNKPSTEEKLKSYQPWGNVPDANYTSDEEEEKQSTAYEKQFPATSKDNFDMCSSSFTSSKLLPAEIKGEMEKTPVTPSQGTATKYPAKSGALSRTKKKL
MEKK2 mut-MEK5: signal of MEK5 binding to mutant human MEKK2 PB1 domain; bead flow cytometry, Alexa488-MEK5 binding to MEKK2 mutant; percent response, % at 10 µM; hit rate 0.35% among 290,000; AID 1530; in the data active = percent response above about 24%, passing the limit was not always enough
GSK3beta inhib: human GSK3beta kinase inhibition | P49841 | GST-GSK3beta kinase, ADP-Glo luminescence, 60 min; hits give low values | activity score (negative = inhibition), % at 10 µM | hit rate 0.038% among 300,000;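 active = more than half of replicate wells score below -50%, meaning over 50% inhibition versus plate controls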;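 also: 0% = median DMSO wells and -100% = median GW8510 positive control wells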
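Test system – GST-tagged human GSK3beta kinase, cell-free · Incubation – 60 min enzyme reaction, room temperature · Signal – ADP-Glo luminescence · Also added – peptide substrate and ATP at 25 µM · Controls – DMSO neutral wells and GW8510 at 20 µM as positive · Buffer or medium – Tris/MgCl2 kinase buffer · Measure – Luminescence-derived activity versus plate DMSO and GW8510 wells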
GSK3 alpha inh: blocks human GSK-3 alpha kinase; P49840; ADP-Glo luminescence, 60 min; inhibition, % at 10 µM; hit rate 0.1% among 320,000;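 active = more than half of replicates show inhibition above 20%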;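 also: GST-tagged GSK-3 alpha with peptide substrate and 25 µM ATP; 0% = DMSO neutral wells and 100% = GW8510 positive control wells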
MEKK3 PB1 HTS: raises or lowers MEK5 binding to the human MEKK3 PB1 domain; Q99759; bead-based flow cytometry, Alexa488-MEK5 binding to MEKK3; actives lie on both sides; 0 = blocked by unlabeled MEK5, 100 = vehicle; hit rate 1.4% among 290,000; binding response (% of control), % at 10 µM;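 active = binding response more than 3 SD above or below the average of its plate-row segment, actives on both sides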;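 also: Alexa488 bead fluorescence after subtracting the streptavidin-only scavenger bead signal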
MEKK2wt PB1 HTS: raises or lowers MEK5 binding to wildtype human MEKK2 PB1 domain; AID 1531; Q9Y2U5; bead flow cytometry, Alexa488-MEK5 binding to MEKK2 WT; actives lie on both sides; hit rate 1.1% among 290,000; binding response (% of control), % at 10 µM; in the data active = binding response below about 67% or above about 130%
MEKK2wt confirm: raises or lowers MEK5 binding to wildtype human MEKK2, retest; shares compounds with MEKK3 PB1 HTS; bead flow cytometry, Alexa488-MEK5 binding to MEKK2 WT; actives lie on both sides; binding response (% of control), % at 10 µM; hit rate 2.4% among 5,900; in the data active = binding response below about 16% or above about 210%; inactive = in between
MEKK2mut confirm: signal of MEK5 binding to mutant human MEKK2, retest. shares compounds with MEKK3 PB1 HTS. bead flow cytometry, Alexa488-MEK5 binding to MEKK2 mutant. percent response, % at 10 µM. hit rate 2% among 5,900. AID 1893; in the data active = percent response mostly above about 71%, no sharp cut-off; inactive = mostly below about 38%;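 also: higher means compound restores mutant binding toward wildtype level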
MEKK3 confirm: MEKK3-MEK5 PB1 inhibition, single concentration confirmation; shares compounds with MEKK3 PB1 HTS; bead flow cytometry, Alexa488-MEK5 binding to MEKK3; hits give low values; binding response (% of control), % at 10 µM; hit rate 1.8% among 5,900; AID 1894;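 active = binding response below 72% of control, or above a set upper limit, though filed actives all read lower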;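 also: 100% = DMSO only wells and 0% = binding blocked by excess unlabeled MEK5; lower values mean stronger disruption of MEK5 binding to MEKK3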
* = called active by the depositor; . = not tested or not shown; [ ] = remark or other dose. Compounds with a hit are over-represented: about 2.1% of the library has one in this group of screens.

SMILES	STK33 kinase inh	MEKK2 mut-MEK5	GSK3beta inhib	GSK3 alpha inh	MEKK3 PB1 HTS	MEKK2wt PB1 HTS	MEKK2wt confirm	MEKK2mut confirm	MEKK3 confirm
COc1ccc(-c2ncccc2O)cc1	1.5	4.0	2.8	-0.6	103.0	102.0	.	.	.
CC(C)CN(C(=O)CCNC(=O)c1ccc(Cl)cc1)c1c(N)n(CC(C)C)c(=O)[nH]c1=O	-0.2	.	.	-3.1	.	.	.	.	.
COCCNC(=O)Cc1cn(C)c2ccccc12	-0.5	19.0	6.2	-3.2	110.0	112.0	.	.	.
CCCCCCCCCCCCCCCC[n+]1ccc(/C=N/O)cc1	22.9	45.0	.	-0.3	127.0	150.0*	257.0*	181.0*	112.0
CCOc1ccccc1N1CCN(C(=S)NCc2ccco2)CC1	0.1	-1.0	4.0	-0.8	64.0*[inhibitor]	92.0	107.0	5.0	107.0
Cc1cccc(N(Cc2cc3ccc(C)cc3[nH]c2=O)C(=O)c2ccco2)c1	-0.2	25.0	2.1	-2.1	133.0*	125.0	101.0	-2.0	103.0
N=c1c2c(-c3ccccc3)c(-c3ccccc3)n(Cc3ccccc3)c2ncn1CCO	-0.5	21.0	-6.9	4.5	104.0	137.0	.	.	.
COCCNC(=O)c1n[nH]c2ccccc12	0.6	-3.0	5.4	8.3	70.0*[inhibitor]	85.0	105.0	-2.0	104.0
Cc1nn(CCC(=O)NNC(=S)Nc2ccc(F)cc2)c(C)c1Br	-1.7	0.0	0.9	-2.7	129.0*	104.0	102.0	3.0	102.0
Cc1ccc(OCC(=O)Nc2ccc(S(=O)(=O)Nc3ccccn3)cc2)c(C)c1	-0.2	0.0	-0.8	-0.7	116.0	100.0	.	.	.
CN(Cc1ccccn1)Cc1cn(Cc2ccccc2)nc1-c1ccc2c(c1)OCO2	-3.1	42.0	-20.5	0.8	107.0	196.0*	106.0	4.0	101.0
CSc1cccc(NC(=S)NCCCN2CCN(c3ccc(F)cc3)CC2)c1	-0.9	18.0	0.1	-1.0	115.0	142.0*	134.0	9.0	103.0
Cc1ccc(C)c(S(=O)(=O)N2CCCOC2CNC(=O)C(=O)NCc2cccnc2)c1 (stereo not given)	-1.5	-3.0	-0.6	-2.2	105.0	101.0	.	.	.
C/C(=N\NC(=O)c1nn(C)c(C)c1Br)c1ccc(NC(=O)C2CCCC2)cc1	0.3	1.0	-1.8	.	99.0	102.0	.	.	.
Cc1ccc(N2CC(C(=O)N/N=C/c3sccc3C)CC2=O)cc1 (stereo not given)	-0.8	0.0	-2.3	-1.3	135.0*	104.0	93.0	-2.0	100.0
Cc1ccc(C(=O)NCCCNC(=O)c2ccco2)cc1C	0.5	-7.0	2.2	-0.5	103.0	102.0	.	.	.
CC(=O)N1CCN(C(=S)c2cccc([N+](=O)[O-])c2)CC1	-2.4	0.0	0.6	-0.9	132.0*	109.0	45.0	-14.0	72.0
COc1cc(C(=O)NC(=S)Nc2ccc([N+](=O)[O-])cc2)cc(OC)c1OC	1.2	2.0	1.4	-5.9	141.0*	103.0	104.0	4.0	103.0
CC(C)C(NC(=O)c1ccccc1)C(=O)NC1CCCc2ccccc21 (stereo not given)	-0.2	.	.	-0.7	.	.	.	.	.
CSCCC(NC(=O)c1ccc(Cl)cc1Cl)C(=O)NCc1ccncc1 (stereo not given)	-3.3	.	-1.3	-0.2	.	.	.	.	.
O=C(Nc1cccc(Cl)c1)C1C2C=CC3(O2)C1C(=O)N(CCCN1CCCCC1)C3C(=O)NC1CCCCC1 (stereo not given)	-0.8	3.0	.	-0.1	101.0	110.0	.	.	.
CC(C)c1nnc(NC(=O)C2CCCN2C(=O)Nc2ccccc2[N+](=O)[O-])s1 (stereo not given)	-1.8	-2.0	-3.7	-1.4	107.0	105.0	.	.	.
CC(C)=C(NC(=O)c1ccccc1)C(=O)N/N=C/c1ccc(O)cc1	-1.4	0.0	16.5	-2.3	100.0	19.0*[inhibitor]	101.0	2.0	100.0
CC(CCc1ccccc1)OS(N)(=O)=O (stereo not given)	-1.0	5.0	-1.6	-1.2	103.0	101.0	.	.	.
COc1ccc2c(-c3ccccc3)cc(SCC(N)=O)nc2c1	-0.2	115.0*	0.6	1.2	105.0	9.0*[inhibitor]	101.0	-1.0	99.0
SMILES	STK33 kinase inh	MEKK2 mut-MEK5	GSK3beta inhib	GSK3 alpha inh	MEKK3 PB1 HTS	MEKK2wt PB1 HTS	MEKK2wt confirm	MEKK2mut confirm	MEKK3 confirm
CCc1nc2ccccc2c(C(=O)OCC(=O)NC2CC2)c1C	-2.0	.	.	-0.8	.	.	.	.	.
COc1ccc(Cn2c(SCc3ccccc3C)nc3cc(OC)c(OC)cc3c2=N)cc1	-0.2	96.0*	-5.9	0.0	118.0	278.0*	252.0*	79.0*	113.0
COc1ccccc1/C=C/C(=O)NCC(=O)n1nc(C)cc1C	-2.7	-40.0	1.8	2.2	58.0*[inhibitor]	59.0*[inhibitor]	101.0	0.0	104.0
CCOC(=O)c1cc(S(=O)(=O)N2CCN(c3ccccc3OC)CC2)cn1C	-0.5	0.0	0.5	-4.3	102.0	109.0	.	.	.
CCOC(=O)c1cc(C(=O)NC(C)c2ccccc2)c(=O)[nH]c1C (stereo not given)	-1.8	13.0	-7.6	-1.2	106.0	108.0	.	.	.
O=C(OCC#CCSc1nnc(-c2cccc3ccccc23)o1)c1cc2ccccc2o1	0.9	.	.	-1.1	.	.	.	.	.
Fc1ccccc1/C=C/c1ccc2ccccc2n1	0.0	5.0	-5.2	-4.1	130.0*	108.0	101.0	-4.0	99.0
CN(C)CCCN(C(=O)c1ccc2ccccc2c1)c1nc2cc3c(cc2s1)OCO3	-1.3	24.0*	-0.1	0.6	106.0	142.0*	140.0	19.0	104.0
CCNC(=O)CON=C1c2ccccc2-c2ccccc21	2.9	0.0	0.8	-1.1	99.0	103.0	.	.	.
